# Experimental data taken from PubChem BioAssay AID624467 (The Scripps Research Institute Molecular Screening Center, 2012).
# Screen size: about 360,000 compounds; about 3,600 (1%) were called active. What follows is part of a selection rich in actives, with near analogues and random picks from the rest. A number with no mark means an inactive call.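 Rule for the calls: active = activation above the mean activation of all test compounds in the run plus 3 SD (cut at about 38% in these data); inactive = the rest.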
# Biological target: Trace amine-associated receptor 1 (Homo sapiens) (UniProt Q96RJ0)
# Assay: activators of TAAR1 calcium mobilization – Fluo-8 calcium fluorescence, CHO RD-HGA16 cells, primary screen (AID 624467)
# Conditions: CHO RD-HGA16 TAAR1, Fluo-8 calcium fluorescence; at 3 µM; hits give high values
# In short: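 Signal – calcium-sensitive Fluo-8 signal, excitation 470-495, emission 515-575 nm · System – RD-HGA16 (CHO) cells co-expressing Gα16 and hTAAR1 · Incubation – 17-24 h seeding, 75 min 37 °C dye, 30 min RT · Compound dosing – 3 µM single concentration · Repeats – no replicates (n 1)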
# Trace amine-associated receptor 1 (Homo sapiens), sequence (Q96RJ0 whole entry, looked up): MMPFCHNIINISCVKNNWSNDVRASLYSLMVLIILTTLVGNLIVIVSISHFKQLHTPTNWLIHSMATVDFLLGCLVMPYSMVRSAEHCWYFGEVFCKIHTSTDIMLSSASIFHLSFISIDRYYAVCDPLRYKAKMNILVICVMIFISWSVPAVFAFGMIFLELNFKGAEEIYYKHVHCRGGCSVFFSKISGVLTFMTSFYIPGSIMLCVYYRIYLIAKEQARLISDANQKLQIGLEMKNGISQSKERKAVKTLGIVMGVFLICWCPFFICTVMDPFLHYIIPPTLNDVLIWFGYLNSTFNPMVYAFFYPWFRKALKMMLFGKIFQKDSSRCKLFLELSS
row,SMILES,activation
1,S=C(NCCc1ccccc1)N1Cc2cc(N3CCOCC3)ccc2-n2nncc2C1,25.3%
2,O=c1[nH]c(=O)n(CCc2ccccc2)c(O)c1/C=N/N1CCOCC1,7.45%
3,CS(=O)(=O)N1CCC2CCNC2C1 (stereo not given),2.13%
4,CCCCC(=O)N/N=C/c1c(O)n(CCC2=CCCCC2)c(=O)[nH]c1=O,3.56%
5,O=C(N/N=C/c1c(O)n(C2CC2)c(=S)[nH]c1=O)c1ccccc1Cl,-1.25%
6,COc1cccc(OC)c1C(=O)NC(=S)N1C[C@H]2C[C@H](C1)c1cccc(=O)n1C2,4.06%
7,CCC(C)NC1(c2ccccc2)CCCCC1 (stereo not given),3.45%
8,CC(=NCc1ccc2c(c1)OCO2)c1c(O)[nH]c(=O)[nH]c1=O,4.1%
9,COc1ccc(-c2nn(CCC#N)cc2C(=O)O)cc1,0.78%
10,O=c1c2ccccc2nc(/C=C/c2ccco2)n1-c1ccccc1O,0.46%
11,COc1ccc(NC(=O)N2CCC3(CC2)OCCO3)c(OC)c1,4.78%
12,CCN(CC)C(=O)[C@@H]1C=C2c3cccc4[nH]c(Br)c(c34)C[C@H]2N(C)C1,0.25%
13,c1cc2c(cc1CCNC1CCCCCC1)OCO2,4.36%
14,CCN(CC)C(=O)c1ccc(NC(=O)c2cc(-n3cnnc3)ccc2Cl)cc1,8.2%
15,c1ccc(CCNC2CCCCCC2)cc1,87.1% (active)
16,CC(C)CN1Cc2cc(N3CCCCC3)ccc2-n2nncc2C1,-1.61%
17,Clc1ccc([C@@H]2CC3CCC2N3)cn1 (stereo not given in full),0.89%
18,CC(Cc1ccccc1)NC=O (stereo not given),68.4% (active)
19,CCOP(=O)(OCC)C(NC(=O)NC)C(N)=O (stereo not given),1.74%
20,CC(=NC1CCN(Cc2ccccc2)CC1)c1c(O)n(C)c(=O)n(C)c1=O,-0.62%

row,SMILES,activation
1,CC12CN3CC(C)(CN(C1)C3c1cccs1)C2 (stereo not given),8.25%
2,c1ccc(C(CN2CCCCC2)c2ccccc2)cc1,5.89%
3,CC(=O)Nc1ccc(C(=O)C(Cc2ccccc2)N(C)C)cc1 (stereo not given),5.99%
4,c1ccc2sc(N3CCNCC3)nc2c1,10.3%
5,Cc1ccc(CN2CCCC(C(=O)c3ccc4c(c3)OCO4)C2)cc1C (stereo not given),5.3%
6,C[C@]12CCC3C(CC[C@H]4[C@H](O)[C@H](O)CC[C@]34C)C1CCC2=O (stereo not given in full),4.54%
7,O=S(=O)(c1ccccc1)N1CCC2CCNC2C1 (stereo not given),2.18%
8,C[N+]12CN3CN(CN(C3)C1)C2,4.95%
9,Cc1ccc2c(c1)=C/C(=C\c1c(O)[nH]c(=O)[nH]c1=O)C(=O)N=2,0.28%
10,O=c1[nH]c2ccccc2n1C1CCN(C(c2ccnc3ccccc23)c2nnnn2Cc2ccccc2)CC1 (stereo not given),40.5% (active)
11,O=C(CN1CCCC1=O)NCCc1ccccc1,38.6% (active)
12,COc1ccc(CNCCc2c[nH]c3ccccc23)cc1OC,1.21%
13,O=c1[nH]c2ccccc2n1C1CCN(C(c2ccccc2)c2nnnn2Cc2ccccc2)CC1 (stereo not given),10.1%
14,Brc1ccc2c(c1)CNCc1cnnn1-2,2.44%
15,COc1cc(OC)cc(C(=O)NCCN2CCC3(CC2)C(=O)NCN3c2ccccc2)c1,0.43%
16,COc1ccc(-n2nnnc2C(c2cccc3ccccc23)N2CCC(n3c(=O)[nH]c4ccccc43)CC2)cc1 (stereo not given),3.04%
17,Cc1cccc(N2C(=O)NC(=O)/C(=C\c3cnn(-c4ccccc4)c3)C2=O)c1,44.9% (active)
18,CCOC(=O)C1SC2(C(F)(F)C(F)F)CC1(O)c1c(c(OC)c3occc3c1OC)O2 (stereo not given),2.66%
19,O=C1CC(=O)N(Cc2ccccc2)C(=O)N1CCCCCCN1C(=O)CC(=O)N(Cc2ccccc2)C1=O,1.5%
20,Cc1cc(N2CCNC[C@@H]2C)ccc1N1CC[C@H](O)C1,0.68%

row,SMILES,activation
1,CC(CC(C#N)(c1ccccc1)c1ccccc1)N1CCCCC1 (stereo not given),1.72%
2,CNC(=S)N/N=C1\C2CN3CCN(C2)CC1(c1ccccc1)C3,2.42%
3,COC(=O)COc1cc(C)cc2oc(=O)c3c(c12)CCCC3,15.7%
4,CCC(=O)OC(Cc1ccccc1)(c1ccccc1)C(C)CN(C)C (stereo not given),1.23%
5,CC(Cc1ccccc1)NCCC(c1ccccc1)c1ccccc1 (stereo not given),44.2% (active)
6,NCC(O)c1ccc(O)cc1 (stereo not given),80.5% (active)
7,Clc1ccc2nc3c(c(-c4ccccc4)c2c1)CNCC3,55% (active)
8,CCC(=NCCc1ccccc1)c1c(O)n(C2CCCCC2)c(=O)[nH]c1=O,82.8% (active)
9,COc1ccc(CNCCc2ccc3c(c2)OCO3)c(OC)c1OC,2.45%
10,COc1cc(C(=O)N2Cc3ccc(Br)cc3-n3nncc3C2)cc(OC)c1OC,1.8%
11,CCOc1cccc(=NC2CCCCC2)c2c(C)[nH]c(C)c12,2.88%
12,COc1ccc2c(c1)[C@@]13CCCCC1[C@@H](C2)NCC3 (stereo not given in full),4.44%
13,CCCCC(=O)N/N=C/c1c(O)n(CC)c(=S)n(CC)c1=O,115% (active)
14,Cn1c(O)c(C=NCCCC(=O)O)c(=O)n(C)c1=O,1.16%
15,CCN1CC2C3CCC(C)(O3)C2C1 (stereo not given),1.68%
16,CC(=O)c1c(O)n(C2CCCCCC2)c(=O)[nH]c1=O,2.62%
17,O=C1NC(=O)N(Cc2ccco2)C(=O)/C1=C\c1ccc(-c2ccc(F)cc2)o1,51.8% (active)
18,CCCCCCN=C(CC)c1c(O)n(CCCC)c(=O)[nH]c1=O,18.9%
19,COc1ccc(Br)cc1CNCCc1cccc(Cl)c1,49.1% (active)
20,OC(CNC1CCCCC1)c1ccccc1 (stereo not given),0.51%
